Bioassay records deposited in PubChem by several laboratories.
The list is not random: actives were taken first. Their share in the collection is about 2.1%.
Scp1 inh = blocks human Scp-1 phosphatase activity. Recombinant Scp1, phosphopeptide, malachite green phosphate absorbance. inhibition, % at 20 µM. actives 0.88% (n = 340,000). AID 493091;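 active = inhibition above about 50% at 20 µM, limit read from the data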
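Material: truncated SCP-1 phosphatase (76-261aa) / Buffer or medium: 50 mM Tris acetate pH 5.5, 0.005% Tween-20, 10 mM MgCl2 / Compound dosing: one concentration, 20 µM, with 1.0% DMSO / Incubation: 45 min room-temperature reaction, 5 min colour, 30 min stabiliser / Detection: colorimetric free-phosphate detection, absorbance 630 nm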
SUMO1-SIM PPI = modulators of human SUMO1-mediated protein-protein interactions; P63165; SUMO1 binding to a labelled peptide, TR-FRET, 1 h; AID 602429; inhibition, % at 20 µM; actives 0.33% (n = 360,000); in the data active = inhibition above about 37%
STEP block = blocks human striatal-enriched tyrosine phosphatase; P54829; actives 0.25% (n = 360,000); AID 588621; inhibition, % at 20 µM; recombinant STEP, OMFP fluorogenic substrate, fluorescence;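 active = inhibition at 20 µM, scaled per plate between control wells, above about 37%, limit read from the data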
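System: STEP (striatal-enriched tyrosine phosphatase) enzyme, cell-free; medium: Bis-Tris pH 6.0 buffer with DTT, detergent; dosing: 20 µM, 1% DMSO; times: reaction 20 min, ambient temperature; detection: fluorescence, 480/540 nm; read-out basis: normalized % inhibition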
GRK2 aptamer HTS = blocks RNA aptamer binding to human GRK2; P25098; bead flow cytometry, FAM-aptamer displacement from GRK2; inhibition of aptamer binding, % at 10 µM; actives 0.59% (n = 330,000); AID 488847;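 active = inhibition of aptamer binding above 40%, roughly 3 SD of noise, on plates passing a quality check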;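 also: median bead fluorescence of bound FAM aptamer so fluorescent compounds give negative values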
DNMT1 inh = DNMT1 (human) enzyme inhibition. inhibition (reported as % activation of signal), % at 10 µM. actives 0.83% (n = 360,000). DNMT1 molecular beacon, Hinp1I cleavage, fluorescence. AID 588458; in the data active = inhibition above about 50%
LMPTP block = blocks human LMPTP phosphatase | actives 0.22% (n = 360,000) | inhibition, % at 20 µM | P24666 | recombinant LMPTP-A, OMFP fluorogenic substrate, fluorescence intensity | AID 651560;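 active = compounds that cut the enzyme signal by at least half of the control window in the single-dose screen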
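Test system – LMPTP-A enzyme · Amount – LMPTP-A at 0.625 nM final in the reaction · Buffer or medium – Bis-Tris pH 6.0, DTT, detergent · Reagent – OMFP 400 µM · Doses – single 20 µM dose · Schedule – reaction 50 min, room temperature, dark · Detection – fluorescence intensity of OMFP turnover product · Evaluation – percent inhibition versus substrate-only and uninhibited controls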
STEP inh conf = confirmation of human STEP phosphatase inhibitors; inhibition, % at 20 µM; actives 32% (n = 520); shares compounds with STEP block; recombinant STEP, OMFP fluorogenic substrate, fluorescence; AID 623866; call rule not given here
A number is an active result; – = inactive; · = no result shown.

SMILES	Scp1 inh	SUMO1-SIM PPI	STEP block	GRK2 aptamer HTS	DNMT1 inh	LMPTP block	STEP inh conf
CSc1ccc(C(=S)N2CCN(CCO)CC2)cc1	–	–	53.9	–	–	–	–
COC(=O)C[C@H]1C[C@H]2c3cc(NS(=O)(=O)c4cccc(OC)c4)ccc3O[C@H]2[C@@H](CO)O1	·	–	–	·	–	–	·
CCOc1ccc(NC(=O)c2ccc(N)cc2)cc1	–	–	–	–	–	–	·
CCN(C1=NS(=O)(=O)c2ccccc21)N(CC)S(=O)(=O)c1ccc(C)cc1	–	–	72.9	–	–	–	–
CC(C)n1cc(C#N)c(N)n1	–	–	–	·	–	–	·
COc1ccccc1Nc1ccc([N+](=O)[O-])cc1N	–	–	46.8	–	–	–	40.1
O=C(N/N=C/C(Cl)=C/c1ccc([N+](=O)[O-])cc1)C(=O)Nc1cccc(C(=O)O)c1	–	–	46.3	–	–	–	–
N#Cc1ccc(-c2c(-c3ccccc3)ncc3cc(F)ccc23)cc1	–	–	–	–	–	–	·
COC(=O)[C@]12CCCCC=C1N(Cc1ccccc1)C(=O)[C@H](CC(=O)N1CCSCC1)C2	·	–	·	·	·	–	·
CC(=O)Nc1ccc(SCC(=O)c2cc(C)n(-c3ccccc3)c2C)cc1	–	–	–	–	–	–	·
COC(=O)c1c(NC(=O)Cc2ccccc2)sc2c1CC(C)(C)NC2(C)C	–	–	50.7	–	–	–	–
O=c1c(Cl)c(Cl)cnn1-c1ccccc1	–	–	–	·	–	–	·
O=C(Nc1cccc2c(=O)[nH][nH]c(=O)c12)c1ccc([N+](=O)[O-])cc1	·	–	56.7	·	–	–	47.0
Cc1cc(N2CCN(C(=O)c3ccco3)CC2)c2ccccc2n1	–	–	71.1	–	–	–	–
CNC(=O)C[C@H]1C(=O)N(CCc2ccccc2)C[C@@H]1Cc1ccccc1	·	–	–	·	–	–	·
COc1ccc2[nH]cc(CCNC(=O)c3ccccc3Cl)c2c1	–	–	46.3	–	–	–	–
COCCOC1CCN(C(=O)c2cc(COc3ccc(F)cc3F)on2)CC1	–	–	–	–	–	–	·
CC1(C)Cc2c(sc(NC(=O)C(=O)NCCCN3CCOCC3)c2C(N)=O)CO1	–	–	40.4	–	–	–	–
COc1cccc(C(=O)/C=C/Nc2ccc(S(=O)(=O)Nc3onc(C)c3C)cc2)c1	–	–	43.2	–	–	–	–
COc1cc(/C=C2\SC(=S)N(NS(=O)(=O)c3ccc(C)cc3)C2=O)ccc1O	–	–	–	–	–	–	·
Cc1csc2nc3cc(C(N)=O)ccc3c(=O)n12	–	–	–	–	–	–	·
COc1ccc(NC(=S)N(CCc2ccc(OC)c(OC)c2)Cc2ccccn2)cc1	–	–	48.0	–	–	–	–
COc1ccc(Cl)cc1NC(=S)N(CCCN1CCOCC1)Cc1cn(C)c2ccccc12	–	–	94.5	–	–	–	48.2
